Published values pooled from the literature.
Target: Myosin light chain kinase (MYLK3, Homo sapiens, UniProt Q32MK0)
One construct used (Q32MK0 1-819): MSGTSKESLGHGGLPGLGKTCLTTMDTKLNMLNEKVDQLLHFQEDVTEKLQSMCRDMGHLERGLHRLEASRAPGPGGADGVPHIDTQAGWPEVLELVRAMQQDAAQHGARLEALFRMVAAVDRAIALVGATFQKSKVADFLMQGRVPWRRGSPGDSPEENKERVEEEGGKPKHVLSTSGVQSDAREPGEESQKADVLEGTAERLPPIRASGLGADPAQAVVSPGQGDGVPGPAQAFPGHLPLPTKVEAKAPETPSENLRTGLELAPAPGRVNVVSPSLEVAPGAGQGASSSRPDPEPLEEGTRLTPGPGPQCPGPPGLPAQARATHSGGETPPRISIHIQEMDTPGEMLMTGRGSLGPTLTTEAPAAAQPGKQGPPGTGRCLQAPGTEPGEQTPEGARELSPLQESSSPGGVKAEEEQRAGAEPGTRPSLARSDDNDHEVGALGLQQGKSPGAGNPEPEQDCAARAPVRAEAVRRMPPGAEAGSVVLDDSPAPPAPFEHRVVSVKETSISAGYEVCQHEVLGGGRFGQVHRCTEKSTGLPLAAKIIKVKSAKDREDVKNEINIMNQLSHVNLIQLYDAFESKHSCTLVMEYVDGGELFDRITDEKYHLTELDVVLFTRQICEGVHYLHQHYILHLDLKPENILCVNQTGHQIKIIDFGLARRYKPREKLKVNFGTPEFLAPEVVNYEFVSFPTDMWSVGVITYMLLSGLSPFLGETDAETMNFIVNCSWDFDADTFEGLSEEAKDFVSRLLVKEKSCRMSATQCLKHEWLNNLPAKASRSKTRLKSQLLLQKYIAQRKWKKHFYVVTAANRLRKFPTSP

Structure (SMILES) | effect on | technique | concentration | remaining binding [%]
CN(c1nccc(-c2cnn3ncccc23)n1)C1CC1 | binding |  | 1 µM | 100
O=C(NCCCN1CCOCC1)c1ccc(Nc2nccc(-c3cc4ccccc4s3)n2)cc1 | binding | competition with immobilised ligand | 1 µM | 3.6
C[C@H]1CCN(c2nccc(-c3cnn4ncccc34)n2)C1 | binding |  | 1 µM | 98
O=C(Nc1c[nH]nc1C(=O)NC1CCNCC1)c1cc(F)cc(F)c1 | binding | competition with immobilised ligand | 1 µM | 90
CC(=O)N1CCC(c2ccc(C(=O)NC3=NCCN3)cc2C(F)(F)F)CC1 | cell-free assay | competition with immobilised ligand | 1 µM | 100
c1cnn2ncc(-c3ccnc(N4CCC45COC5)n3)c2c1 | binding |  | 1 µM | 100
O=C(c1ccc(Nc2ncc(Cl)c(-c3cc4ccccc4s3)n2)cc1)N1CCC(N2CCCC2)CC1 | binding | competition with immobilised ligand | 1 µM | 2
COc1cnc(Nc2cccc(S(N)(=O)=O)c2)nc1N1CCN(c2ccccc2)C(=O)C1 | binding | competition with immobilised ligand | 1 µM | 97
Cc1cnc(Nc2ccc(C(=O)N3CCC(N4CCCC4)CC3)cc2)nc1-c1cc2ccccc2s1 | binding | competition with immobilised ligand | 1 µM | 5.1
C[C@@H]1CN(c2cc(-c3nn(C)c4ccc(OC5(C)CC5)cc34)ncn2)C[C@H](C)O1 | cell-free assay | competition with immobilised ligand | 1 µM | 97
CN(C)c1ncc(F)c(-c2cnn3ncccc23)n1 | binding |  | 1 µM | 77
N#CC1(c2ccccn2)CCN(Cc2cc(C(=O)N3CCCC3)c(=O)n3ccccc23)CC1 | cell-free assay | competition with immobilised ligand | 1 µM | 76
Nc1ncc2c(n1)-c1c([nH]c3ccc(C#CC4CC4)cc13)CCCC2 | binding | competition with immobilised ligand | 1 µM | 91
C[C@@H](c1ccc(-n2cnc3c(N)ncnc32)cc1)N1CCc2nn(C)c(Cc3ccccc3)c2C1=O | binding | competition with immobilised ligand | 0.1 µM | 100
CNC(=O)[C@@H]1CC[C@@H](n2c(-c3ccc4cnccc4c3)nc3ccc(C(=O)NCc4cccc(C(N)=O)c4)cc32)C1 | binding | competition with immobilised ligand | 1 µM | 100
CS(=O)(=O)N1CCCC(NC(=O)[C@H](CCC2CCCCC2)NC(=O)c2ccc(CNC(=O)c3cnc4ccccn34)cc2)C1 (stereo partly drawn) | cell-free assay | competition with immobilised ligand | 0.1 µM | 88
N[C@H]1CCN(c2nccc(-c3cnn4ncccc34)n2)C1 | binding |  | 1 µM | 88
Cn1nc(C(=O)NCc2ccc(C(=O)O)cc2)cc1-c1ccc2[nH]ccc2c1 | cell-free assay | competition with immobilised ligand | 0.1 µM | 100
CC1CCCN1c1nccc(-c2cnn3ncccc23)n1 (stereo not drawn) | binding |  | 1 µM | 100
Nc1c(C(=O)NCc2ccc(C(=O)NCCCC3CCCCC3)cc2)cnn1-c1ccccc1 | cell-free assay | competition with immobilised ligand | 0.1 µM | 100
c1cncc(-c2cccc(Nc3nccc(NC4CCCCC4)n3)c2)c1 | binding | competition with immobilised ligand | 10 µM | 100
